Data on 1 molecule can be found in ChEMBL document CHEMBL4130442, “Design, synthesis and structure-activity relationship studies of a focused library of pyrimidine moiety with anti-proliferative and anti-metastasis activities in triple negative breast cancer” (Eur J Med Chem, 2017).

The term IC50 denotes the point on the concentration scale where inhibition reaches its midpoint.

Calls of active or inactive are those of the source. The rule behind the calls is not given here.

Data set [1] has as its target T1, Platelet-derived growth factor receptor beta (Homo sapiens, UniProt P09619). The experiment in a line: Inhibition of PDGFRbeta in human MDA-MB-231 cells assessed as ULK Ser317 phosphorylation level at 2.5 uM incubated for 24 hrs in presence of PDGFRbeta siRNA by Western blot relative to untreated control. The class given is cell-based. Put shortly:
(§1)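 Cells were transfected with control or PDGFR-β siRNA, then treated with 2.5 μM compound for 24 h. PDGFR-β-AKT-ULK1 pathway phospho-proteins were assessed by western blot: lysis in Hepes pH 7.4 / Triton buffer, 10-15% SDS-PAGE, PVDF, ECL detection, β-actin as loading control.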
(Immunoblotting shows a protein as a band on a membrane.)

Data set [2] has as its target T1, Platelet-derived growth factor receptor beta. The experiment in a line: Inhibition of PDGFRbeta in human MDA-MB-231 cells assessed as ULK Ser555 phosphorylation level at 5 uM incubated for 24 hrs by Western blot relative to untreated control. In kind it is cell-based. In outline: (§2)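 Cells were treated 24 h at several concentrations. Pooled adherent and floating cells were lysed in Hepes 50 mM pH 7.4 / 1% Triton X-100 buffer with vanadate, NaF, EDTA, PMSF, aprotinin and leupeptin. Equal protein was run on 10-15% SDS-PAGE and blotted to PVDF. PDGFR-β-AKT-ULK1 pathway phospho-proteins were probed and detected by ECL, with β-actin as loading control.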

Data set [3] has the same target. The experiment in a line: Inhibition of PDGFRbeta in human MDA-MB-231 cells assessed as Akt Ser473 phosphorylation level at 10 uM incubated for 24 hrs by Western blot relative to untreated control. The class given is cell-based. In outline: as §2
The subject of data set [4] is MDA-MB-231. Put plainly: Effect on total Ras protein level in human MDA-MB-231 cells at 2.5 uM incubated for 24 hrs in presence of PDGFRbeta siRNA by Western blot relative to untreated control. The class given is cell-based. The note with it: mda-mb-231, 24 h.
For data set [5], the system named is MDA-MB-231. The experiment in a line: Induction of autophagy in human MDA-MB-231 cells assessed as change in LC3-2 protein level at 2.5 uM incubated for 24 hrs by Western blot method relative to untreated control. In kind it is functional. Put shortly: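 MDA-MB-231 cells (ATCC; DMEM, 10% FBS, 5% CO2) were treated 24 h over a concentration series. Adherent and floating cells were pooled and lysed 1 h at 4 °C (50 mM Hepes pH 7.4, 1% Triton X-100, phosphatase/protease inhibitors). Equal protein was run on 10-15% SDS-PAGE, transferred to PVDF, probed for Beclin-1, p62 and LC3 with HRP/ECL detection, and normalised to β-actin.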

The target in data set [6] is Dual specificity mitogen-activated protein kinase kinase; MEK1/2 (Homo sapiens) (UniProt P36507+Q02750). The experiment in a line: Inhibition of MEK1/2 in human MDA-MB-231 cells assessed as MEK1/2 Ser217/221 phosphorylation level at 2.5 uM incubated for 24 hrs in presence of PDGFRbeta siRNA by Western blot relative to untreated control. The class given is cell-based.
Sequence of Dual specificity mitogen-activated protein kinase kinase; MEK1/2 (Homo sapiens) (P36507 whole entry, looked up): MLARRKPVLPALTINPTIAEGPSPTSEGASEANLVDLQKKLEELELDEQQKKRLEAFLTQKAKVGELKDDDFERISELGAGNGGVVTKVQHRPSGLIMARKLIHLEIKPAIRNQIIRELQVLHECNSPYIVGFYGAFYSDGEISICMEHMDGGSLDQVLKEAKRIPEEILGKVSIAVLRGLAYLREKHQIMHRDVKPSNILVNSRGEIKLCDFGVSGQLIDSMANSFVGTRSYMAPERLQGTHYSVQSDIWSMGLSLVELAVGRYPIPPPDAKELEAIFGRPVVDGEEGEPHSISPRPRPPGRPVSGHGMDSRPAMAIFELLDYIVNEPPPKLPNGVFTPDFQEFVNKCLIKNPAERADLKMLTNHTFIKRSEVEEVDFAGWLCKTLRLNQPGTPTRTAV
Sequence of Dual specificity mitogen-activated protein kinase kinase; MEK1/2 (Homo sapiens) (Q02750 whole entry, looked up): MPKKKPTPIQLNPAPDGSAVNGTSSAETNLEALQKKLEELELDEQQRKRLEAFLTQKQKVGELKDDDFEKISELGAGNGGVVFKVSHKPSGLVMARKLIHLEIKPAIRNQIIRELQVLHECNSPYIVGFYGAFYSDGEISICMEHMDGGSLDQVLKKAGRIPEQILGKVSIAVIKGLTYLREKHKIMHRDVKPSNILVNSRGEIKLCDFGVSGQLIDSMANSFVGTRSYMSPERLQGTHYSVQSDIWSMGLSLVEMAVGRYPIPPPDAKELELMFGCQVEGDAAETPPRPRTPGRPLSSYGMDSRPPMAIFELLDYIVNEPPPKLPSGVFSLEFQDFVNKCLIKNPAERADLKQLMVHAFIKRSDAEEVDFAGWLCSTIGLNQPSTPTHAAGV

Data set [7] deals with MDA-MB-231. The experiment in a line: Induction of autophagy in human MDA-MB-231 cells assessed as change in Beclin-1 protein level at 2.5 uM incubated for 24 hrs in absence of PDGFRbeta siRNA by Western blot method relative to untreated control. The class given is functional. Put shortly:
(§3)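 MDA-MB-231 cells were exposed for 24 h. Adherent and floating cells were pooled and lysed for 1 h at 4 °C in 50 mM Hepes pH 7.4 with 1% Triton X-100, orthovanadate, NaF, EDTA, PMSF, aprotinin and leupeptin. After 12,000 rpm clearing, equal protein was run on 10-15% SDS-PAGE and blotted to PVDF. Detection used HRP-ECL, with β-actin as loading control and densitometric quantification.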

For data set [8], the target named is T1, Platelet-derived growth factor receptor beta. The experiment in a line: Inhibition of PDGFRbeta in human MDA-MB-231 cells assessed as Akt Ser473 phosphorylation level at 2.5 uM incubated for 24 hrs in presence of control siRNA by Western blot relative to untreated control. The class given is cell-based. Put shortly: as §1
The test system of a further data set is MDA-MB-468. The experiment in a line: Antiproliferative activity against human MDA-MB-468 cells incubated for 24 hrs by MTT assay. The class given is functional, cell-based. The note with it: MDA-MB-468, 24 h. (In general: Tetrazolium assays rely on reduction of a dye to a coloured formazan, in cell work by metabolically active cells.)
In data set [9] the test system is MDA-MB-231. The experiment in a line: Induction of apoptosis in human MDA-MB-231 cells assessed as change in cleaved caspase-3 protein level at 2.5 uM incubated for 24 hrs by Western blot method relative to untreated control. In kind it is functional. Put shortly:
as §3

The test system of data set [10] is MDA-MB-231. The experiment in a line: Inhibition of cell migration in human MDA-MB-231 cells at 2.5 to 10 uM incubated for 24 hrs by scratch wound healing assay. The class given is functional, cell-based. In outline:
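Cells were grown to confluence and the monolayer was scratched with a longitudinally cut 10 μL tip. Cells were treated with 2.5, 5.0 or 10 μM compound for 24 h and wound closure was viewed by phase-contrast microscopy.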

The target in data set [11] is T1, Platelet-derived growth factor receptor beta. The experiment in a line: Inhibition of PDGFRbeta in human MDA-MB-231 cells assessed as PDGFRbeta Tyr740 phosphorylation level at 5 uM incubated for 24 hrs by Western blot relative to untreated control. The class given is cell-based. In outline:
as §2

The target is the same in data set [12]. The experiment in a line: Inhibition of PDGFRbeta in human MDA-MB-231 cells assessed as Akt Thr305 phosphorylation level at 2.5 uM incubated for 24 hrs in presence of control siRNA by Western blot relative to untreated control. The class given is cell-based. Put shortly: as §1
Data set [13] relates to MDA-MB-231. Put plainly: Induction of autophagy in human MDA-MB-231 cells assessed as change in LC3-2 protein level at 2.5 uM incubated for 24 hrs in presence of PDGFRbeta siRNA by Western blot method relative to untreated control. The class given is functional. In outline: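 Before treatment, MDA-MB-231 cells were transfected with control or PDGFR-β siRNA, then exposed to 2.5 μM compound for 24 h. Lysates of pooled adherent and floating cells were immunoblotted (10-15% SDS-PAGE, PVDF, ECL) for PDGFR-β-AKT-ULK1 autophagy signalling markers, with β-actin as loading control.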

In data set [14] the test system is MDA-MB-231. Put plainly: Effect on total ERK1/2 protein level in human MDA-MB-231 cells at 10 uM incubated for 24 hrs in presence of PDGFRbeta siRNA by Western blot relative to untreated control. The class given is cell-based. The note with it: mda-mb-231, 24 h.
Data set [15] concerns MDA-MB-231. Put plainly: Effect on total mTOR protein level in human MDA-MB-231 cells at 2.5 uM incubated for 24 hrs by Western blot relative to untreated control. The class given is ADME, cell-based. The settings on record: mda-mb-231, 24 h. Put shortly: as §3
The subject of data set [16] is MDA-MB-231. The experiment in a line: Induction of autophagy in human MDA-MB-231 cells assessed as change in p62 protein level at 2.5 uM incubated for 24 hrs by Western blot method relative to untreated control. In kind it is functional. Put shortly: as §3
In data set [17] the test system is MDA-MB-231. The experiment in a line: Effect on total ERK1/2 protein level in human MDA-MB-231 cells at 5 uM incubated for 24 hrs in presence of PDGFRbeta siRNA by Western blot relative to untreated control. The class given is cell-based. The note with it: mda-mb-231, 24 h.
Data set [18] concerns MDA-MB-231. Put plainly: Effect on total MEK1/2 protein level in human MDA-MB-231 cells at 2.5 uM incubated for 24 hrs in presence of PDGFRbeta siRNA by Western blot relative to untreated control. In kind it is cell-based. The settings on record: mda-mb-231, 24 h.
Data set [19] concerns the target T1, Platelet-derived growth factor receptor beta. The experiment in a line: Inhibition of PDGFRbeta in human MDA-MB-231 cells assessed as ULK Ser317 phosphorylation level at 5 uM incubated for 24 hrs by Western blot relative to untreated control. In kind it is cell-based. Put shortly: as §2
The target is the same in data set [20]. The experiment in a line: Inhibition of PDGFRbeta in human MDA-MB-231 cells assessed as C-Raf Ser338 phosphorylation level at 5 uM incubated for 24 hrs in presence of PDGFRbeta siRNA by Western blot relative to untreated control. The class given is cell-based.

T1 sequence (P09619 whole entry): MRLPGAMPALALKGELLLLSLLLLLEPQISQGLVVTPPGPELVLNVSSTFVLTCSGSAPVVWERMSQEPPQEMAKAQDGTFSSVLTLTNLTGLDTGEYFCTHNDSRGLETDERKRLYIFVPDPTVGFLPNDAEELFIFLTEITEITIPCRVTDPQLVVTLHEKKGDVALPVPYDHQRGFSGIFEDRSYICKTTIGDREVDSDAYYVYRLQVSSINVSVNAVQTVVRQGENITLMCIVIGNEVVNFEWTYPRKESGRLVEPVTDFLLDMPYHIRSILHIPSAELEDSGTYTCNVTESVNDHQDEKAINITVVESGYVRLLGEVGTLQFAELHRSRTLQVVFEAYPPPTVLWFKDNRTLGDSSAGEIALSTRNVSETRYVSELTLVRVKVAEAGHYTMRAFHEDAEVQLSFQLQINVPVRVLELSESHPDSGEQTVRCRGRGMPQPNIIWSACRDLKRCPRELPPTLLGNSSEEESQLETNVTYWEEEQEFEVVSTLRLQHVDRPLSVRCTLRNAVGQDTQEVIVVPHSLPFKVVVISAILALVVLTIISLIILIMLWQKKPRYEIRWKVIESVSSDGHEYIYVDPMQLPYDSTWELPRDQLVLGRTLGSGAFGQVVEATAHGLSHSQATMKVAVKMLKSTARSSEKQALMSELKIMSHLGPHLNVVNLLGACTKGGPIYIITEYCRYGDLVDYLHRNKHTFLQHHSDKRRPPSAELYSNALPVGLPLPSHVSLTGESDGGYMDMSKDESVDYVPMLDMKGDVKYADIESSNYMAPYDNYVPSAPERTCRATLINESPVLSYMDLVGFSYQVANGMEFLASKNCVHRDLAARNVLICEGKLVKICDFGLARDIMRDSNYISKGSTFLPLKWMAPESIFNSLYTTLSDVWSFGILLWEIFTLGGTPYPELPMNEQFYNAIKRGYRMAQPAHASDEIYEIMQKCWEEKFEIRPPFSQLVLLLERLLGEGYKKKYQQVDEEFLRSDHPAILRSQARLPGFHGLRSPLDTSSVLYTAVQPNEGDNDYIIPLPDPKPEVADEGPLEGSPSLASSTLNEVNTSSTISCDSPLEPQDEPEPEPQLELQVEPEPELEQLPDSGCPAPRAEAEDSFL

Take `COc1cccc(Nc2cc(N3CCN(C(=O)Nc4ccc(C(F)(F)F)cc4)CC3)ncn2)c1`: the fold change (FC) in [1] stood at 3.46; in [2], 4.2; in data set [3], 0.18; in the data set with MDA-MB-231 [4], 1.2; in the data set with MDA-MB-231 [5] it was 2.5; in data set [6], 1.12. In addition, the “fold change (FC)” value in the data set on MDA-MB-231 [7] turned out to be 4.02; in data set [8] it was 0.88; in the data set on MDA-MB-231 [9] it was 0.87; in [11], 0.78; in [12], 0.1; with MDA-MB-231 [13], 3.01. Besides, the “fold change (FC)” value was found to be 1.53 in the data set with MDA-MB-231 [14]; 0.37 in the data set with MDA-MB-231 [15]; 0.78 in the data set on MDA-MB-231 [16]; 2 with MDA-MB-231 [17]; 1.05 with MDA-MB-231 [18]; 2.1 in data set [19]. Further, the fold change (FC) in data set [20] amounted to 0.78. The same molecule displayed an IC50 with MDA-MB-468 of 3.19 µM. The inhibition entry in the data set with MDA-MB-231 [10] was “Active”.
